How the values were obtained:
Adenosine receptor A3 [1] = biological target: T1, Adenosine receptor A3 (Homo sapiens, UniProt P0DMS8); test: Inverse agonist activity at human recombinant A3 adenosine receptor expressed CHO cells by [35S]GTPgammaS binding assay; format: functional, cell-based
T1 sequence (P0DMS8 whole entry): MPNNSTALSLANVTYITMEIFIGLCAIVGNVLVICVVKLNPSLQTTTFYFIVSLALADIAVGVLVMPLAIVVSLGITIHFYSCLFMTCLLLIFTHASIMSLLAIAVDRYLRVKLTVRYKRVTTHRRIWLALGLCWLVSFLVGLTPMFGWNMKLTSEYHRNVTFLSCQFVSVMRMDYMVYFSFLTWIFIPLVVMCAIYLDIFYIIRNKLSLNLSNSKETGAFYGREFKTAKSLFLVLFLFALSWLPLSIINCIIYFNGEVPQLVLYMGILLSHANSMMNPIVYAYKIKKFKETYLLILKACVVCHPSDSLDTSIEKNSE

Adenosine receptor A1 = biological target: T2, Adenosine receptor A1 (Homo sapiens, UniProt P30542); test: Displacement of [3H]DPCPX from human adenosine A1 receptor expressed in CHO cells after 120 mins by scintillation spectrometry; format: cell-based
T2 sequence (P30542 whole entry): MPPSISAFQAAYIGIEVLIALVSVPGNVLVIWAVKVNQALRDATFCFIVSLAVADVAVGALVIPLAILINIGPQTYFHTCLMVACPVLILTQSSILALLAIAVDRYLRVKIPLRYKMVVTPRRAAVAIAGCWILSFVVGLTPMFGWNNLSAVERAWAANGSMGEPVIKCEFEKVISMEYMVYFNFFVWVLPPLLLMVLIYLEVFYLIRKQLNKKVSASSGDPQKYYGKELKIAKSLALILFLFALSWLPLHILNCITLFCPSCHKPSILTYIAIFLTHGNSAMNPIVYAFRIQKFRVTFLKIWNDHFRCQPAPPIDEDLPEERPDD
Summary of the method: (§1)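 hA1 CHO membranes (50 μg protein/assay) in 50 mM Tris HCl pH 7.4, pretreated with adenosine deaminase 2 UI/mL for 30 min at 37 °C. Incubated with 1 nM [3H]DPCPX plus 6-8 ligand concentrations for 120 min at 25 °C. Nonspecific binding defined with 1 μM DPCPX. Ki from IC50 by Cheng-Prusoff; geometric means with 95% confidence limits.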

[2] = biological target: T3, Adenosine receptor A2b (Homo sapiens) (UniProt P29275); test: Antagonist activity human adenosine A2B receptor expressed in CHO cells assessed as inhibition of NECA-mediated [3H]cAMP accumulation at =<5000 nM after 150 mins by scintillation counter; format: functional, cell-based
T3 sequence (whole entry): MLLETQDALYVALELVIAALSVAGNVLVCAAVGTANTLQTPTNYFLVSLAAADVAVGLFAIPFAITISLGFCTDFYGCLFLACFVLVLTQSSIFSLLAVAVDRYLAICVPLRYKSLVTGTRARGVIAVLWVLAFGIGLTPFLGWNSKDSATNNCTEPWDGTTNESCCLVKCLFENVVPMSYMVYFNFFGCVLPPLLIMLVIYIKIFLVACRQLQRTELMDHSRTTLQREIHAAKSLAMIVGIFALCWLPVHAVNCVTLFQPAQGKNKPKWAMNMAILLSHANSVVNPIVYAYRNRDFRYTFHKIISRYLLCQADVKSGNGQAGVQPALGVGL
Summary of the method: (§2)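 Intact CHO cells expressing hA2B (1 x 10^6 cells/assay), preincubated 10 min at 37 °C in saline buffer pH 7.4 with 2 IU/mL adenosine deaminase and Ro 20-1724. Antagonism of 100 nM NECA-stimulated cAMP rise. Stopped with cold 6% TCA, ether-extracted. cAMP measured by competition binding with [3H]cAMP and beef adrenal binding protein (4 °C, 150 min), charcoal separation, scintillation counting. IC50 by sigmoid nonlinear regression, mean ± SEM.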

[3] = biological target: Adenosine receptors; A1 & A3 (Homo sapiens) (UniProt P30542+P0DMS8); test: Ratio of Ki for human adenosine A1 receptor to Ki for human adenosine A3 receptor
Adenosine receptor A2a [4] = biological target: T4, Adenosine receptor A2a (Homo sapiens, UniProt P29274); test: Displacement of [3H]ZM 241385 from human adenosine A2A receptor expressed in CHO cells at <=5000 nM after 60 mins by scintillation spectrometry; format: cell-based
T4 sequence (P29274 whole entry): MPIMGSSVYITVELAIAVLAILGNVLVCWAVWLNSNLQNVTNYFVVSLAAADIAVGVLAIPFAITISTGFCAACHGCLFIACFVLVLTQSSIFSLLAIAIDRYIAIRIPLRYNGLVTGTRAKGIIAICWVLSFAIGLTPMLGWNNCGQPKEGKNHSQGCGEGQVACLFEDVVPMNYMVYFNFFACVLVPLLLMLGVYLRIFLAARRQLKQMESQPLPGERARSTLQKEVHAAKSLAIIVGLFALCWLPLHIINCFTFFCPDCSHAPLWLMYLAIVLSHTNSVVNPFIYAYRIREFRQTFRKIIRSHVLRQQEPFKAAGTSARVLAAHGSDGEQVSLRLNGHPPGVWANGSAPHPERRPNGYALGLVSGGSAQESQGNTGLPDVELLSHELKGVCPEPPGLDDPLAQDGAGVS

Adenosine receptor A2b = biological target: T5, Adenosine receptor A2b (Homo sapiens, UniProt P29275); test: Antagonist activity human adenosine A2B receptor expressed in CHO cells assessed as inhibition of NECA-mediated [3H]cAMP accumulation after 150 mins by scintillation counter; format: functional, cell-based; summary of the method: as §2
T5 sequence (P29275 whole entry): T3 sequence (whole entry)

Adenosine receptor A3 [5] = biological target: T1, Adenosine receptor A3; test: Antagonist activity human adenosine A3 receptor expressed in CHO cells assessed as blockade of Cl-IB-MECA-mediated inhibition of forskolin-stimulated [3H]cAMP accumulation after 150 mins by scintillation counter; format: functional, cell-based
Summary of the method: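 hA3-expressing CHO cells (1 x 10^6 cells/assay), preincubated 10 min at 37 °C in saline buffer pH 7.4 with adenosine deaminase 2 IU/mL and Ro 20-1724. Antagonism of 100 nM Cl-IB-MECA inhibition of cAMP in presence of 1 μM forskolin. Stopped with cold TCA. cAMP by [3H]cAMP competition protein binding (4 °C, 150 min), scintillation counting. IC50 from sigmoid nonlinear regression, mean ± SEM.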

Adenosine receptor A3 [6] = biological target: T1, Adenosine receptor A3; test: Displacement of [3H]MRE 3008F20 from human adenosine A3 receptor expressed in CHO cells after 120 mins by scintillation spectrometry; format: cell-based
Summary of the method: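 Membranes from hA3 CHO cells (50 μg protein/assay) in 50 mM Tris HCl, 10 mM MgCl2, 1 mM EDTA pH 7.4, adenosine deaminase-treated. Incubated with 1 nM [3H]MRE 3008F20 and 6-8 ligand concentrations, 120 min at 4 °C. Nonspecific defined with 1 μM MRE 3008F20 (~25% of total). GF/B filtration, three ice-cold washes, scintillation counting. Ki via Cheng-Prusoff; geometric mean, 95% confidence limits, n = 3-6.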

Adenosine receptor A2a [7] = biological target: T4, Adenosine receptor A2a; test: Displacement of [3H]ZM 241385 from human adenosine A2A receptor expressed in CHO cells after 60 mins by scintillation spectrometry; format: cell-based
[8] = biological target: T6, Adenosine receptor A1 (Homo sapiens) (UniProt P30542); test: Displacement of [3H]DPCPX from human adenosine A1 receptor expressed in CHO cells at =<5000 nM after 120 mins by scintillation spectrometry; format: cell-based; summary of the method: as §1
T6 sequence (whole entry): T2 sequence (P30542 whole entry)

Homo sapiens = organism: Homo sapiens; test: Ratio of Ki for human adenosine A2A receptor to Ki for human adenosine A3 receptor
[9] = Solubility of compound in water; format: physicochemical

Row | SMILES | IC50 (Adenosine receptor A3 [1]) [µM] | Ki (Adenosine receptor A1) [µM] | inhibition [2] [%] | Ratio Ki [3] | inhibition (Adenosine receptor A2a [4]) [%] | IC50 (Adenosine receptor A2b) [µM] | IC50 (Adenosine receptor A3 [5]) [µM] | Ki (Adenosine receptor A3 [6]) [µM] | Ki (Adenosine receptor A2a [7]) [µM] | inhibition [8] [%] | Ratio Ki (Homo sapiens) | solubility [9] [mg/mL]
1 | CC[C@@H]1CN2C(=O)N(C)c3nc(-c4cc(Cl)cc(Cl)c4Cl)[nH]c3C2=N1 | 0.004 |  |  |  |  |  |  |  |  |  |  | 
2 | COc1cc(-c2nc3c([nH]2)C2=NC(C)CN2C(=O)N3Cc2ccccc2)n(C)n1 (configuration not stated) |  | 1.9 | 11 | 610 | 1 | > 5 | 0.0276 | 0.00311 | > 5 |  |  | 
3 | Cc1cc(-c2nc3c([nH]2)C2=NC(C)CN2C(=O)N3Cc2ccccc2)nn1C (configuration not stated) |  | > 5 | 24 | > 400 | 9 | > 5 |  | 0.0122 | > 5 | 22 | 330 | 
4 | CCCN1C(=O)N2C[C@@H](CC)N=C2c2[nH]c(C34CCC(O)(CC3)CC4)nc21 |  |  |  |  |  |  |  |  |  |  |  | > 100
5 | C=CCN1C(=O)N2CC(C)N=C2c2[nH]c(-c3cc(C)nn3C)nc21 (racemic) |  | 2.04 | 30 | 450 | 7 | > 5 | 0.0342 | 0.00456 | > 5 |  |  | 
6 | C=CCN1C(=O)N2CC(CC)N=C2c2[nH]c(-c3cc(C)nn3C)nc21 (racemic) |  | 0.515 | 20 | 170 | 8 | > 5 | 0.0303 | 0.00301 | > 5 |  |  | 
7 | C=CCN1C(=O)N2CC(C)N=C2c2[nH]c(-c3cc(OC)nn3C)nc21 (racemic) |  | > 5 | 13 | 2100 | 1 | > 5 | 0.0145 | 0.00236 | > 5 | 30 | 2100 | 
8 | C=CCN1C(=O)N2CC(CC)N=C2c2[nH]c(-c3cc(OC)nn3C)nc21 (racemic) |  | 1.53 | 16 | 780 | 1 | > 5 | 0.0122 | 0.00196 | > 5 |  |  | 
9 | CCC1CN2C(=O)N(Cc3ccccc3)c3nc(-c4cc(OC)nn4C)[nH]c3C2=N1 (racemic) |  | 0.405 | 22 | 105 | 9 | > 5 | 0.0204 | 0.00385 | > 5 |  |  | 
10 | C=CCN1C(=O)N2CC(C)N=C2c2[nH]c(-c3cc(OCc4ccccc4)nn3C)nc21 (racemic) |  | > 5 | 17 | 202 | 25 | > 5 |  | 0.0247 | > 5 | 47 |  | 
11 | C=CCN1C(=O)N2CC(C)N=C2c2[nH]c(-c3cc(C)n(C)n3)nc21 (racemic) |  | > 5 | 9 | > 359 | 1 | > 5 |  | 0.0139 | > 5 | 13 |  | 
12 | C=CCN1C(=O)N2CC(CC)N=C2c2[nH]c(-c3cc(C)n(C)n3)nc21 (racemic) |  | > 5 | 16 |  | 1 | > 5 |  | 0.0125 | > 5 | 20 | 330 | 
13 | CCC1CN2C(=O)N(Cc3ccccc3)c3nc(-c4cc(C)n(C)n4)[nH]c3C2=N1 (racemic) |  | > 5 | 27 |  | 13 | > 5 |  | 0.015 | > 5 | 28 | 330 | 
14 | C=CCN1C(=O)N2CC(C)N=C2c2[nH]c(-c3cc(OC)no3)nc21 (racemic) |  | > 5 | 13 | > 1400 | 11 | > 5 | 0.0242 | 0.00358 | > 5 | 26 |  | 
15 | COc1cc(-c2nc3c([nH]2)C2=NC(C)CN2C(=O)N3Cc2ccccc2)on1 (racemic) |  | > 5 | 11 | 1800 | 5 | > 5 | 0.0204 | 0.00268 | > 5 | 35 | > 1800 | 

From ChEMBL document CHEMBL1799944, “New 2-heterocyclyl-imidazo[2,1-i]purin-5-one derivatives as potent and selective human A3 adenosine receptor antagonists” (J Med Chem, 2011)
